{"source": "paper PMC10878326", "about": "(Cell chemical biology, 2023)", "key": {"[1]": {"system": "P. berghei schizonts in HC-04 cells", "test": "Confocal imaging of P. berghei infected HC-04 cells treated with compound", "type": "cell-based, Plasmodium berghei", "conditions": "HC-04, 1x and 2x IC50, 48 hpi", "procedure,_shortened": "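HC-04 cells were seeded at 16,000 cells/well on poly-L-lysine-coated chamber slides and pretreated 24 h with test compound, NR1D2 inhibitor or DMSO. They were then infected with P. berghei Luc sporozoites (MOI 1:1), with treatment kept to 48 hpi. Cells were fixed in 4% PFA, permeabilised with 0.1% Triton X-100 and blocked in 1% BSA. Staining: anti-UIS4 1:1000 overnight at 4 °C, anti-NR1D2 1:500, LipidTOX 1:500 and DAPI. Imaging was at 63x oil. Merozoites per schizont were counted. Two biological replicates; one-way ANOVA with Dunnett's test.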"}, "NR1D2": {"system": "NR1D2", "test": "Western blot of NR1D2 protein in uninfected HC-04 cells", "type": "cell-based, human", "conditions": "uninfected HC-04, 1x to 10x IC50, 48 hours", "procedure,_shortened": "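Uninfected HC-04 cells were exposed 48 h to varying concentrations of test compound or NR1D2 inhibitor, then lysed. Protein was measured by DC assay, resolved by SDS-PAGE and transferred to nitrocellulose. Blots were blocked 1 h in 5% blocker and probed with anti-NR1D2 at 1:1000. Levels were expressed relative to beta actin.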"}, "[2]": {"system": "lipid droplets in uninfected HC-04 cells", "test": "HCS LipidTOX lipid droplet staining in uninfected HC-04 cells", "type": "cell-based, human"}, "[3]": {"system": "P. falciparum asexual blood stages", "conditions": "cited from earlier work"}, "[4]": {"system": "P. berghei in NR1D2 knockdown lines", "test": "Parasite development IC50 shift in NR1D2 shRNA knockdown cells", "type": "cell-based, Plasmodium berghei", "conditions": "stable shRNA knockdown, luciferase after 48 hours"}, "[5]": {"system": "P. berghei infected HepG2 cells", "test": "Cell Painting morphological profile compared with landmark compound set", "type": "cell-based, human"}, "P. berghei liver stages": {"molecular_target": "P. berghei liver stages", "test": "P. berghei luciferase liver stage assay", "type": "cell-based, Plasmodium berghei", "conditions": "IC50 used to set 1x and 2x treatment of HC-04 cells"}, "NR1D2 transcript": {"system": "NR1D2 transcript", "test": "qPCR of NR1D2 transcript in treated HC-04 cells", "type": "cell-based, human", "conditions": "HC-04, post treatment 48h", "procedure,_shortened": "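HC-04 cells were treated 48 h with varying concentrations of test compound or NR1D2 inhibitor. Cells were harvested, RNA was extracted, and NR1D2 transcript was quantified by qPCR with gene-specific primers.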"}}, "data": [{"molecule": "CN1CCN(Cc2cc(CNC3(c4ccccc4F)CCCC3)ccc2O)CC1", "note": "[ARN5187, reference compound]", "values": [{"measurement": "number of merozoites per schizont relative to DMSO", "setting": "[1]", "value": "lower number of merozoites per schizont"}, {"measurement": "NR1D2 protein expression level (western blot)", "setting": "NR1D2", "value": "no changes in protein expression levels"}]}, {"molecule": "CC1(C)c2nc(-c3ccc(F)cc3)c(Nc3ccc(Cl)cc3)n2CCN1C(=O)CN", "note": "[GNF179]", "values": [{"measurement": "HCS lipid tox staining intensities", "setting": "[2]", "value": "did not observe any significant changes"}]}, {"molecule": "Cc1cc(C(=O)Oc2ccccc2C(N)=O)c(C)n1Cc1ccco1", "note": "[MMV1088447]", "values": [{"measurement": "activity against asexual blood stages", "setting": "[3]", "value": "little activity"}, {"measurement": "number of merozoites per schizont relative to DMSO", "setting": "[1]", "value": "significant reduction"}, {"measurement": "parasite size relative to DMSO controls", "setting": "[1]", "value": "smaller"}, {"measurement": "difference in IC50 in NR1D2 knockdown lines relative to wild type cells", "setting": "[4]", "value": "did not see any differences"}, {"measurement": "morphological profile similarity / inferred host pathway", "setting": "[5]", "value": "phenocopied treatment with tamoxifen, endoxifen and lichochalcone A"}, {"measurement": "IC50", "setting": "P. berghei liver stages", "value": "1050 ± 290", "unit": "nM"}, {"measurement": "NR1D2 protein expression level (western blot)", "setting": "NR1D2", "value": "dose dependent reduction"}, {"measurement": "NR1D2 RNA expression levels", "setting": "NR1D2 transcript", "value": "no significant changes"}]}, {"molecule": "N#CC(C(=O)c1cc(S(=O)(=O)N2CCc3ccccc3C2)ccc1Cl)c1ccccn1", "note": "(stereo not shown) [MMV1346624]", "values": [{"measurement": "activity against asexual blood stages", "setting": "[3]", "value": "little activity"}, {"measurement": "number of merozoites per schizont relative to DMSO", "setting": "[1]", "value": "significant reduction"}, {"measurement": "parasite size relative to DMSO controls", "setting": "[1]", "value": "smaller"}, {"measurement": "difference in IC50 in NR1D2 knockdown lines relative to wild type cells", "setting": "[4]", "value": "did not see any differences"}, {"measurement": "morphological profile similarity / inferred host pathway", "setting": "[5]", "value": "phenocopied treatment with tamoxifen, endoxifen and lichochalcone A"}, {"measurement": "IC50", "setting": "P. berghei liver stages", "value": "1040 ± 730", "unit": "nM"}, {"measurement": "NR1D2 protein expression level (western blot)", "setting": "NR1D2", "value": "dose dependent reduction"}, {"measurement": "NR1D2 RNA expression levels", "setting": "NR1D2 transcript", "value": "no significant changes"}]}, {"molecule": "Cc1cccc2sc(C(=O)NCc3cccc(NS(N)(=O)=O)c3)c(Cl)c12", "note": "[MMV1452174]", "values": [{"measurement": "HCS lipid tox staining intensities", "setting": "[2]", "value": "did not observe any significant changes"}, {"measurement": "morphological profile similarity / inferred host pathway", "setting": "[5]", "value": "potential modulator of the host S1P pathway"}]}, {"molecule": "O=C1C(O)=C([C@H]2CC[C@H](c3ccc(Cl)cc3)CC2)C(=O)c2ccccc21", "note": "[atovaquone]", "values": [{"measurement": "HCS lipid tox staining intensities", "setting": "[2]", "value": "did not observe any significant changes"}]}]}
